Screening results deposited in PubChem BioAssay by several laboratories.
NR2E3 ag-1 = agonists of human NR2E3 nuclear receptor. Q9Y5X4. CHO-S Gal4-NCOR/VP16-NR2E3 two-hybrid, luciferase. inhibition of corepressor binding, % at 3.98 µM. actives 0.35% (n = 360,000). AID 602229;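 active means inhibition above the mean of all tested compounds plus 3 SD, cut at about 70% in these data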;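 further: 0% = DMSO with NR2E3 transfected cells and 100% = cells lacking NR2E3 construct; higher means lower luciferase signal from less NR2E3 corepressor binding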
Target sequence (Q9Y5X4 whole entry, looked up, the tested form may be a part): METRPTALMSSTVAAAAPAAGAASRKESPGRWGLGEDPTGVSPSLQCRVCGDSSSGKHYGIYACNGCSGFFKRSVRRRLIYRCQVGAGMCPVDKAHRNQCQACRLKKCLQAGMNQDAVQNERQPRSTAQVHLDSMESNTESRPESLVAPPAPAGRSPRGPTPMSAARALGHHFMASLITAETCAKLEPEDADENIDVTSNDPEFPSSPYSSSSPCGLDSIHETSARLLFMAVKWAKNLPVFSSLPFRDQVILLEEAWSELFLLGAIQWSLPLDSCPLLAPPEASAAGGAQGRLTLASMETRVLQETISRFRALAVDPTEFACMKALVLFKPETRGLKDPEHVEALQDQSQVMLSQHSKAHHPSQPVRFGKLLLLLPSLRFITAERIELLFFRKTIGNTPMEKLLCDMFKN
Rev-erbA mod = modulators of human Rev-erb alpha DNA binding; activity, % at 10 µM; P20393; Rev-erbα–FITC-DNA binding, fluorescence polarization, 90 min; actives 0.79% (n = 370,000);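 active means activity above about 14%, limit read from the data; passing the limit was not always enough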;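 further: 0% = DMSO wells with 35 nM protein and 100% = DMSO wells with 750 nM protein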
PG9 Ab binder = small molecules binding HIV-1 gp120 antibody PG9; TR-FRET gp120-PG9 antibody binding; inhibition, % at 6.7 µM; actives 0.43% (n = 360,000); in the data active means inhibition above about 8.5%
NR2E3 ag-2 = activates human photoreceptor nuclear receptor NR2E3; Q9Y5X4; GST-NR2E3/biotin-RetCOR TR-FRET, 1536-well; inhibition of corepressor binding, % at 4.78 µM; actives 0.12% (n = 320,000);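 active means percent inhibition above the cutoff of mean plus 3 SD of all tested compounds, set per screening campaign, cut at about 20% in these data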;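 further: 0% = DMSO wells and 100% = biotin wells as full block of FRET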
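System: GST-tagged NR2E3 plus biotinylated RetCOR corepressor; Buffer or medium: pH 7.5 Tris-based buffer; Probe or stimulus: RetCOR corepressor, biotinylated, 7 nM; Doses: compound at 4.8 µM, single dose; Schedule: 5 h incubation at 4 °C; Technique: time-resolved FRET; Evaluation: percent inhibition of TR-FRET ratio; Replication: one well per compound, singlicate testing.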
NR1D1 mod conf = confirmation of modulators of human Rev-erb alpha DNA binding; shares compounds with Rev-erbA mod; activation, % at 25 µM; AID 1259319; actives 61% (n = 3,000); Rev-erb alpha FITC-DNA binding, fluorescence polarization, 90 min;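 active means activation at or above a set limit, or at least 3 SD above the negative control mean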;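 further: 0% = 35 nM protein with DMSO and 100% = 750 nM protein high control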
RORg DNA counter = RORgamma DNA-binding activity, dose-response counter-screen; shares compounds with Rev-erbA mod; purified RORgamma protein-FITC-DNA binding, fluorescence polarization; IC50, µM; actives 8% (n = 910); AID 1259320;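 active means Compounds whose fitted half-maximal concentration for disrupting protein-DNA binding is below 10 micromolar; the record names Rev-erb in its text, so the target is in doubt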
Active calls of the source: *; · = no result given. Sampled rows, rich in hits. Any-hit rate of the full collection: about 1.4%.

SMILES | NR2E3 ag-1 | Rev-erbA mod | PG9 Ab binder | NR2E3 ag-2 | NR1D1 mod conf | others
Cc1csc(NC(=O)c2cccs2)n1 | -37.9 | 1.9 | -1.6 | 1.6 | ·
COc1ccc(-c2ccc(C3C(C#N)=C(N)Oc4n[nH]c(C)c43)o2)cc1 (stereo not drawn) | -19.9 | 21.9* | -0.6 | 2.3 | 19.3*
Cn1c2ccccc2c(=O)c2c(=O)n(C3CCCCCC3)c(C3CCCCC3)nc21 | -35.3 | 160.7* | -2.7 | · | 79.4*
O=C(CCC(=O)N1CCOc2ccccc21)NC1CCCCCC1 | -36.3 | -0.1 | 0.3 | 2.9 | ·
C[C@@H]1CN([C@@H](C)CO)C(=O)CCCn2nncc2CO[C@H]1CN(C)S(=O)(=O)c1ccc(C#N)cc1 | -29.5 | -2.5 | -0.3 | · | ·
CN1C(=O)CSC1=NCC12CC3CC(CC(C3)C1)C2 | 1.2 | 23.9* | -0.6 | 0.9 | 32.0* | RORg DNA counter=>40
COC(=O)Cn1c(=NC(=O)CCS(=O)(=O)c2ccccc2)sc2c(OC)ccc(OC)c21 | -17.8 | 82.3* | -0.8 | 3.8 | 39.2* | RORg DNA counter=>40
OC[C@H]1O[C@H](O)C[C@@H](O)[C@@H]1O | · | 4.0 | · | · | ·
CCOc1nc(-c2ccccc2)c2cc(Br)ccc2n1 | -17.2 | 26.5* | 1.4 | 0.8 | 15.0
C=CCn1c(COc2ccc(Cl)cc2)nnc1SCC(=O)c1c(N)n(C)c(=O)n(C)c1=O | -15.2 | 23.7* | -0.3 | 0.6 | -14.5
O=C(CSc1ccccc1)NC1CCCCN(Cc2ccc(Cl)cc2)C1=O (stereo not drawn) | · | -4.2 | · | · | ·
O=C(CCCOc1ccc(Cl)cc1Cl)NNC(=O)c1ccc(NC(=O)c2ccccc2)cc1 | 5.6 | 73.8* | 1.6 | -0.6 | 99.0* | RORg DNA counter=>40
Clc1ccc(N2CCN(c3ncnc4c3oc3ccccc34)CC2)cc1 | -1.8 | 36.7* | 0.2 | 4.3 | 12.0
C[C@@H](O)CNC(=O)c1[nH]cnc1C(=O)N[C@H](C)c1ccccc1 | -12.2 | 6.0 | -0.9 | · | ·
CCCCCCCCN1C(=O)[C@@H](CC(=O)NCc2cccc3ccccc23)C[C@@]2(C(=O)OC)C1=C[C@H](C(C)(C)C)O[C@@H]2C | · | -5.6 | 0.3 | · | ·
O=C(Cc1cn(Cc2ccccc2)c2ccccc12)Nc1ccc(Nc2cccnc2)cc1 | · | 10.6 | -0.4 | · | ·
Cn1c(N)c(C(=O)c2ccc(Cl)cc2)c(=O)n(C)c1=O | -13.5 | -4.3 | -0.3 | 2.2 | ·
COc1ccc(-c2coc3c(C(=O)NCCN4CCOCC4)cccc23)c(C)c1 | -10.5 | -6.1 | -1.2 | · | ·
CCOC(=O)c1cc(-c2ccccc2)sc1NC(=O)C(C)C | -5.4 | -3.7 | 1.4 | -1.5 | ·
Cc1ccc2nc(-c3ccccc3O)c(Nc3ccc4c(c3)OCCO4)n2c1 | -3.8 | -3.6 | -1.2 | -1.9 | ·
COc1ccc(F)cc1-c1cc(C(=O)NCc2cc(C(F)(F)F)cc(C(F)(F)F)c2)[nH]n1 | -31.6 | -0.1 | -1.7 | · | ·
COc1ccccc1NC(=O)c1oc2ccccc2c1NC(=O)c1cc(OC)c(OC)c(OC)c1 | -19.2 | 100.0* | 0.3 | -0.2 | 69.3* | RORg DNA counter=>40
C[C@]12C=CC(=O)C=C1CCC1C3C[C@@H](O)[C@](O)(C(=O)CO)[C@@]3(C)C[C@H](O)[C@@]12F (stereo partly drawn) | · | -0.1 | · | · | ·
Cc1cc(NC(=O)CSc2ncnc3c2cnn3-c2ccccc2)no1 | -11.7 | 3.1 | 0.6 | 4.0 | ·
Cn1cc(-c2coc3c(C(=O)NCc4cccnc4)cccc23)cn1 | -26.2 | -1.9 | -2.1 | · | ·
CCOC(=O)c1cc(-c2ccccc2)sc1NC(=O)C(C)OC(=O)c1cccnc1Cl (stereo not drawn) | -12.0 | 19.9* | -1.7 | 2.8 | 12.7
CC(=O)c1cccc(NC(=O)CCn2c(=S)oc3ccccc32)c1 | 0.9 | 29.3* | -1.0 | -1.8 | 12.1
Cc1nn(-c2ccc(F)cc2)c2nc(N)c(C#N)c(-c3cccs3)c12 | 4.9 | 80.2* | 1.2 | -1.6 | 44.9*
CCOc1cc(-c2nc(-c3ccncc3)no2)cc(OCC)c1OCC | 16.3 | 28.2* | 0.1 | 5.2 | 3.4
